In ChEMBL document CHEMBL4118269 (J Med Chem, 2018):
pKd: −log10 of the molar value. Values after ≈ are worked out from the molar mass of the structure shown.

Experiments:
Aspergillus fumigatus [1] = assay: Antifungal activity against Aspergillus fumigatus after 48 hrs
[2] = biological target: T1, Lanosterol 14-alpha demethylase (Aspergillus, UniProt B8NUK6+G4WW85+Q9P8R0); assay: Binding affinity to Aspergillus fumigatus CYP51 by spectral titration method; details: read-out: Kd(app)
T1 sequence (B8NUK6 whole entry): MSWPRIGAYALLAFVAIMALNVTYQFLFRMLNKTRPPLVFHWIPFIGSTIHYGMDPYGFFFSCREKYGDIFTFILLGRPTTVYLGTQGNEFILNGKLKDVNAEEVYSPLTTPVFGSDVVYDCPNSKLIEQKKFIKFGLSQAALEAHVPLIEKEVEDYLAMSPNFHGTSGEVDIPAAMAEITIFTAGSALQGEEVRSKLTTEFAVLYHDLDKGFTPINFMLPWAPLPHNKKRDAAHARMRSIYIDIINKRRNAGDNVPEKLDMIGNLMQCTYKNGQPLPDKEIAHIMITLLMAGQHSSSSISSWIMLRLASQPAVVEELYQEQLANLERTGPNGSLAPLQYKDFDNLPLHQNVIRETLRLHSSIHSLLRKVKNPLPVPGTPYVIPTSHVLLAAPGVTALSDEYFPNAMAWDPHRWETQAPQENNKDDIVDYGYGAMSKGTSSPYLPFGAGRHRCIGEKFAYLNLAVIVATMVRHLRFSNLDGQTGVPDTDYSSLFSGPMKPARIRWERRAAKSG
T1 sequence (Q9P8R0 whole entry): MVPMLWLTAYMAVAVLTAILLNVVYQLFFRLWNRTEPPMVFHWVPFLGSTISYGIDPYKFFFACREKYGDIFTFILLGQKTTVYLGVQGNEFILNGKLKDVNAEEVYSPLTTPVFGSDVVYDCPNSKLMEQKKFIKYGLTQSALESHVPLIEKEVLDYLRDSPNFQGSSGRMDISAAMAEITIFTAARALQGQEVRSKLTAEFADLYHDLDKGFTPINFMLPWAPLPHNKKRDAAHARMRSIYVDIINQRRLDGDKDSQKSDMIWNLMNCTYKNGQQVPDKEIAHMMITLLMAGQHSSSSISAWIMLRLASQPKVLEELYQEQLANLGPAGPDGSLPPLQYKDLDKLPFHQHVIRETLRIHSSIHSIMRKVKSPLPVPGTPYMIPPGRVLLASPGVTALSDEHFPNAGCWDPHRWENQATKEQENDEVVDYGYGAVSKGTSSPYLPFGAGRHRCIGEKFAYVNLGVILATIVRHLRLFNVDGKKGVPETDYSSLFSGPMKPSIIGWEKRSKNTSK
T1 sequence (G4WW85 whole entry): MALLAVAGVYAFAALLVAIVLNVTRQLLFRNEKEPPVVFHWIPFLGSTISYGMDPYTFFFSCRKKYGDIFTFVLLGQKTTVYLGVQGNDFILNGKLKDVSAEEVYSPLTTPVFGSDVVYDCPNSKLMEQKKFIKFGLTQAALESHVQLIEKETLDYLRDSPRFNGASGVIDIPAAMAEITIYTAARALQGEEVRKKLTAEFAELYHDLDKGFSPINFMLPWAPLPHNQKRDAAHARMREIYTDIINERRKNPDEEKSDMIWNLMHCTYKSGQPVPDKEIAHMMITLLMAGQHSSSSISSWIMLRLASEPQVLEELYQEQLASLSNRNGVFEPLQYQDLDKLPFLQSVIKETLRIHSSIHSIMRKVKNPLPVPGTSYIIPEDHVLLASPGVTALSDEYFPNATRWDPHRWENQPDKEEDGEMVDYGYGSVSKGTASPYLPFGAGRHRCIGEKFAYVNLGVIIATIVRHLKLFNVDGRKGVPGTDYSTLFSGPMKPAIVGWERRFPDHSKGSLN
Procedure, shortened: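 Purified CYP51 at 0.5 μM in 5 cm path cuvettes, titrated from 0.2 mM DMSO stocks over 0.1–0.8 μM ligand. Type II red shift of the Soret band (417 to 424 nm) followed as ΔA (Amax−Amin) in difference spectra. Kd obtained by fitting to the quadratic tight-binding equation using total ligand and enzyme concentrations.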

[3] = Half life in Sprague-Dawley rat liver microsomes at 1 uM preincubated for 5 mins followed by NADPH addition measured up to 45 mins by LC-MS/MS analysis; type: ADME, microsome; details: 0.75 h
Procedure, shortened: (§1)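 Pooled liver microsomes (0.5 mg/mL; male CD-1 mouse, male Sprague Dawley rat, or mixed-gender human) with 1 μM compound in 100 mM potassium phosphate pH 7.4, 3 mM MgCl2, 37 °C with shaking. 5 min preincubation, then 1 mM NADPH. Aliquots at 0, 3, 7, 15, 25, 45 min quenched in cold CH3CN with carbamazepine internal standard, then LC/MS/MS. Triplicate; T1/2 = ln2/k from the slope of ln % remaining versus time.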

Aspergillus fumigatus [4] = assay: Antifungal activity against Aspergillus fumigatus 1022 after 48 hrs by CLSI M38-A2 protocol based assay; type: functional; details: Aspergillus fumigatus, 1022, 48 h; read-out: MIC100
in vitro [5] = details: CD-1, mouse, liver microsomes
[6] = Lipophilicity, log P of the compound; type: physicochemical; details: octanol/water
in vitro [7] = details: CD-1, mouse, liver microsomes; remark: listed apart in the source
[8] = biological target: T2, Lanosterol 14-alpha demethylase (Candida albicans (strain SC5314 / ATCC MYA-2876) (Yeast), UniProt P10613); assay: Inhibition of Candida albicans CYP51 assessed as reduction in [3-3H]lanosterol 14alpha-demethylation at 0.75 uM preincubated for 60 secs followed by NADPH addition measured after 60 mins by RP-HPLC analysis relative to control; details: 1 h
Procedure, shortened: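 C. albicans CYP51 expressed in E. coli and purified, 0.5 μM, with 1.0 μM rat NADPH-P450 reductase, dilauroylphosphatidylcholine and isocitrate dehydrogenase/isocitrate regeneration in 50 mM potassium phosphate pH 7.2, 10% glycerol, 0.1% Triton X-100. Substrate 25 μM final; inhibitor:enzyme:substrate 1.5:1:50. 37 °C, started with 100 μM NADPH. Sterols extracted with EtOAc, radio-HPLC. Triplicate, mean ± SD.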

[9] = Half life in CD-1 mouse liver microsomes at 1 uM preincubated for 5 mins followed by NADPH addition measured up to 45 mins by LC-MS/MS analysis; type: ADME, microsome; details: 0.75 h
Procedure, shortened: as §1

in vitro [10] = details: Sprague-Dawley, rat, liver microsomes
in vitro [11] = details: human, liver microsomes
[12] = Half life in human liver microsomes at 1 uM preincubated for 5 mins followed by NADPH addition measured up to 45 mins by LC-MS/MS analysis; type: ADME, microsome; details: 0.75 h
Procedure, shortened: as §1

[13] = biological target: Lanosterol 14-alpha demethylase (Aspergillus) (UniProt B8NUK6+Q9P8R0+G4WW85); assay: Inhibition of Aspergillus fumigatus CYP51 assessed as reduction in [3-3H]eburicol 14alpha-demethylation at 0.75 uM preincubated for 60 secs followed by NADPH addition measured after 60 mins by RP-HPLC analysis relative to control
Procedure, shortened: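 E. coli-expressed, purified CYP51 (0.5 μM) with rat NADPH-P450 reductase (1.0 μM), 100 μM dilauroylphosphatidylcholine, isocitrate dehydrogenase/isocitrate NADPH regeneration, in 50 mM K phosphate pH 7.2 with 10% glycerol and 0.1% Triton X-100. [3-3H]eburicol 25 μM final, inhibitor 0.75 μM final (1.5:1:50 inhibitor:enzyme:substrate), 37 °C. Started with 100 μM NADPH, 60 min, EtOAc extraction, radio-HPLC. Percent inhibition, triplicate, mean ± SD.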

Aspergillus fumigatus [14] = assay: Antifungal activity against Aspergillus fumigatus 32820 after 48 hrs by CLSI M38-A2 protocol based assay; type: functional; details: Aspergillus fumigatus, 32820, 48 h; read-out: MIC100
in vitro [15] = details: human, liver microsomes; remark: listed apart in the source
in vitro [16] = details: Sprague-Dawley, rat, liver microsomes; remark: listed apart in the source
[17] = biological target: T2, Lanosterol 14-alpha demethylase; assay: Binding affinity to Candida albicans CYP51 by spectral titration method; details: read-out: Kd(app)
Procedure, shortened: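 Purified CYP51 at 0.5 μM in 5 cm path cuvettes, titrated from 0.2 mM DMSO stocks over 0.1–0.8 μM ligand. Kd obtained by fitting to the quadratic tight-binding equation using total ligand and enzyme concentrations.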

[18] = biological target: T2, Lanosterol 14-alpha demethylase; assay: Potency index, ratio of VNI Kd(app) to compound Kd(app) for Candida albicans CYP51
Aspergillus fumigatus [19] = assay: Antifungal activity against Aspergillus fumigatus MYA626 after 48 hrs by CLSI M38-A2 protocol based assay; type: functional; details: MYA626, 48 h, read-out: MIC100

T2 sequence (P10613 whole entry): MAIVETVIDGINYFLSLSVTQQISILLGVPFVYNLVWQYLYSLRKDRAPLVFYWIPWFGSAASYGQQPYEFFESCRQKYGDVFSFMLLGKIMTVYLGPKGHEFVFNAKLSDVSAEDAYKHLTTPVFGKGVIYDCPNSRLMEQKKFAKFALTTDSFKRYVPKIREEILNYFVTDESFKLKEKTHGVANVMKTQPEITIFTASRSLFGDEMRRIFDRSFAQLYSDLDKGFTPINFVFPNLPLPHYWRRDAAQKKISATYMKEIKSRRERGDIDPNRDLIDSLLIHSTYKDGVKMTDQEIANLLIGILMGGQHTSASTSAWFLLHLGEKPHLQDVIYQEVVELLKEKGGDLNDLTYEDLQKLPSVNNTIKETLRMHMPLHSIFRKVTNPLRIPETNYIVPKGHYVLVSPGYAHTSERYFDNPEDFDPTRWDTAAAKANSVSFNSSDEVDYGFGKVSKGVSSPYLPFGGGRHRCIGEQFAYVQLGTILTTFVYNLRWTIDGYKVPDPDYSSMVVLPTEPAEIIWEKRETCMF

## C[C@@H](c1ncncc1F)[C@](O)(Cn1cncn1)c1ccc(F)cc1F [VORICONAZOLE]
Aspergillus fumigatus [1]
  MIC: 0.7 µg/mL (≈ 2 µM)
[2]
  pKd: 7.25

## O=C(N[C@@H](Cn1ccnc1)c1ccc(Cl)cc1Cl)c1ccc(-c2nnc(-c3ccccc3)o2)cc1
[3]
  t1/2: 1.77 h
Aspergillus fumigatus [4]
  MIC: 0.48 µg/mL (≈ 0.952 µM)
In vitro [5]
  CLhep predicted at 0.75 h, 1 µM: 44 mL/min/kg
[6]
  logP: 4.57
In vitro [7]
  CLint scaled at 0.75 h, 1 µM: 87 mL/min/kg
[8]
  inhibition at 0.75 µM: 20%
[9]
  t1/2: 1.03 h
In vitro [10]
  CLhep predicted at 0.75 h, 1 µM: 19.2 mL/min/kg
Aspergillus fumigatus [1]
  MIC: 0.5 µg/mL (≈ 0.991 µM)
In vitro [11]
  CLint scaled at 0.75 h, 1 µM: 8.31 mL/min/kg
[12]
  t1/2: 2.5 h
[13]
  inhibition: 24%
Aspergillus fumigatus [14]
  MIC: 0.08 µg/mL (≈ 0.159 µM)
In vitro [15]
  CLhep predicted at 0.75 h, 1 µM: 5.95 mL/min/kg
[2]
  pKd: 6.69
In vitro [16]
  CLint scaled at 0.75 h, 1 µM: 26.4 mL/min/kg

## CC[C@@H]([C@H](C)O)n1ncn(-c2ccc(N3CCN(c4ccc(OC[C@@H]5CO[C@@](Cn6cncn6)(c6ccc(F)cc6F)C5)cc4)CC3)cc2)c1=O [POSACONAZOLE]
[17]
  pKd: 7.09
[18]
  Ratio: 3.5
[8]
  inhibition at 0.75 µM: 98%
[13]
  inhibition: 93%
[2]
  pKd: 6.88

## O=C(N[C@@H](Cn1ccnc1)c1ccc(Cl)cc1Cl)c1ccc(-c2nnc(-c3ccc(OCC(F)(F)F)cc3F)o2)cc1
Aspergillus fumigatus [4]
  MIC: 0.19 µg/mL (≈ 0.306 µM)
In vitro [5]
  CLhep predicted at 0.75 h, 1 µM: 44 mL/min/kg
Aspergillus fumigatus [19]
  MIC: 0.39 µg/mL (≈ 0.629 µM)
[6]
  logP: 5.58
In vitro [7]
  CLint scaled at 0.75 h, 1 µM: 88 mL/min/kg
[8]
  inhibition at 0.75 µM: 94%
[9]
  t1/2: 1.03 h
In vitro [10]
  CLhep predicted at 0.75 h, 1 µM: 34 mL/min/kg
In vitro [11]
  CLint scaled at 0.75 h, 1 µM: 16.5 mL/min/kg
[12]
  t1/2: 1.27 h
[13]
  inhibition: 82%
Aspergillus fumigatus [14]
  MIC: 0.06 µg/mL (≈ 0.0967 µM)
In vitro [15]
  CLhep predicted at 0.75 h, 1 µM: 9.24 mL/min/kg
[2]
  pKd: 7.70
In vitro [16]
  CLint scaled at 0.75 h, 1 µM: 64 mL/min/kg

## O=C(N[C@@H](Cn1ccnc1)c1ccc(Cl)cc1Cl)c1ccc(-c2nnc(-c3ccc(F)c(F)c3)o2)cc1
[3]
  t1/2: 1.52 h
Aspergillus fumigatus [4]
  MIC: 0.29 µg/mL (≈ 0.537 µM)
In vitro [5]
  CLhep predicted at 0.75 h, 1 µM: 34 mL/min/kg
Aspergillus fumigatus [19]
  MIC: 0.78 µg/mL (≈ 1.44 µM)
[6]
  logP: 4.88
In vitro [7]
  CLint scaled at 0.75 h, 1 µM: 55 mL/min/kg
[9]
  t1/2: 1.63 h
In vitro [10]
  CLhep predicted at 0.75 h, 1 µM: 21 mL/min/kg
In vitro [11]
  CLint scaled at 0.75 h, 1 µM: 7.53 mL/min/kg
[12]
  t1/2: 2.77 h
[13]
  inhibition: 58%
Aspergillus fumigatus [14]
  MIC: 0.08 µg/mL (≈ 0.148 µM)
In vitro [15]
  CLhep predicted at 0.75 h, 1 µM: 5.54 mL/min/kg
[2]
  pKd: 7.24
In vitro [16]
  CLint scaled at 0.75 h, 1 µM: 31 mL/min/kg

## O=C(N[C@@H](Cn1ccnc1)c1ccc(Cl)cc1Cl)c1ccc(-c2nnc(-c3cc(F)cc(-c4ncncc4F)c3)o2)cc1
Aspergillus fumigatus [4]
  MIC: 0.48 µg/mL (≈ 0.776 µM)
In vitro [5]
  CLhep predicted at 0.75 h, 1 µM: 48.3 mL/min/kg
Aspergillus fumigatus [19]
  MIC: 0.78 µg/mL (≈ 1.26 µM)
[6]
  logP: 5.05
In vitro [7]
  CLint scaled at 0.75 h, 1 µM: 104 mL/min/kg
[8]
  inhibition at 0.75 µM: 92%
[9]
  t1/2: 0.867 h
In vitro [10]
  CLhep predicted at 0.75 h, 1 µM: 19.5 mL/min/kg
In vitro [11]
  CLint scaled at 0.75 h, 1 µM: 14.9 mL/min/kg
[12]
  t1/2: 1.4 h
[13]
  inhibition: 57%
Aspergillus fumigatus [14]
  MIC: 0.19 µg/mL (≈ 0.307 µM)
In vitro [15]
  CLhep predicted at 0.75 h, 1 µM: 8.37 mL/min/kg
[2]
  pKd: 6.88
In vitro [16]
  CLint scaled at 0.75 h, 1 µM: 27 mL/min/kg

## O=C(N[C@@H](Cn1ccnc1)c1ccc(Cl)cc1Cl)c1ccc(-c2nnc(-c3ccc(C(F)(F)F)c(F)c3)o2)cc1
[3]
  t1/2: 1.28 h
Aspergillus fumigatus [4]
  MIC: 0.19 µg/mL (≈ 0.322 µM)
In vitro [5]
  CLhep predicted at 0.75 h, 1 µM: 36 mL/min/kg
Aspergillus fumigatus [19]
  MIC: 0.39 µg/mL (≈ 0.661 µM)
[6]
  logP: 5.65
In vitro [7]
  CLint scaled at 0.75 h, 1 µM: 60 mL/min/kg
[8]
  inhibition at 0.75 µM: 89%
[9]
  t1/2: 1.53 h
In vitro [10]
  CLhep predicted at 0.75 h, 1 µM: 24 mL/min/kg
In vitro [11]
  CLint scaled at 0.75 h, 1 µM: 6.06 mL/min/kg
[12]
  t1/2: 3.43 h
[13]
  inhibition: 65%
Aspergillus fumigatus [14]
  MIC: 0.09 µg/mL (≈ 0.152 µM)
In vitro [15]
  CLhep predicted at 0.75 h, 1 µM: 4.07 mL/min/kg
[2]
  pKd: 7.26
In vitro [16]
  CLint scaled at 0.75 h, 1 µM: 36 mL/min/kg
